Screens from PubChem.
KCNQ1 inh: human KCNQ1 channel inhibition | CHO-K1 KCNQ1, FluxOR thallium flux fluorescence; active compounds read high | B-score at 10 µM | 310,000 tested, 1.3% active | AID 2642 | P51787;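 active = compounds whose thallium flux B-score, printed positive for inhibition, exceeds three library SD while starting fluorescence stays within three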;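 note: channel opened by potassium depolarization with thallium stimulus after 20 min compound exposure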
hERG rescue: shields human hERG channel from block by proarrhythmic agents | CHO-hERG, FluxOR thallium flux, dofetilide IC70 present | activation (rescue from dofetilide block), less the hit threshold, % at 10 µM | Q12809 | 310,000 tested, 0.51% active | AID 1511;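 active = activation above the mean of controls blocked by dofetilide plus 5 SD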;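 note: thallium influx through hERG after potassium depolarization seen as dye fluorescence rise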
Target sequence (Q12809 whole entry, looked up): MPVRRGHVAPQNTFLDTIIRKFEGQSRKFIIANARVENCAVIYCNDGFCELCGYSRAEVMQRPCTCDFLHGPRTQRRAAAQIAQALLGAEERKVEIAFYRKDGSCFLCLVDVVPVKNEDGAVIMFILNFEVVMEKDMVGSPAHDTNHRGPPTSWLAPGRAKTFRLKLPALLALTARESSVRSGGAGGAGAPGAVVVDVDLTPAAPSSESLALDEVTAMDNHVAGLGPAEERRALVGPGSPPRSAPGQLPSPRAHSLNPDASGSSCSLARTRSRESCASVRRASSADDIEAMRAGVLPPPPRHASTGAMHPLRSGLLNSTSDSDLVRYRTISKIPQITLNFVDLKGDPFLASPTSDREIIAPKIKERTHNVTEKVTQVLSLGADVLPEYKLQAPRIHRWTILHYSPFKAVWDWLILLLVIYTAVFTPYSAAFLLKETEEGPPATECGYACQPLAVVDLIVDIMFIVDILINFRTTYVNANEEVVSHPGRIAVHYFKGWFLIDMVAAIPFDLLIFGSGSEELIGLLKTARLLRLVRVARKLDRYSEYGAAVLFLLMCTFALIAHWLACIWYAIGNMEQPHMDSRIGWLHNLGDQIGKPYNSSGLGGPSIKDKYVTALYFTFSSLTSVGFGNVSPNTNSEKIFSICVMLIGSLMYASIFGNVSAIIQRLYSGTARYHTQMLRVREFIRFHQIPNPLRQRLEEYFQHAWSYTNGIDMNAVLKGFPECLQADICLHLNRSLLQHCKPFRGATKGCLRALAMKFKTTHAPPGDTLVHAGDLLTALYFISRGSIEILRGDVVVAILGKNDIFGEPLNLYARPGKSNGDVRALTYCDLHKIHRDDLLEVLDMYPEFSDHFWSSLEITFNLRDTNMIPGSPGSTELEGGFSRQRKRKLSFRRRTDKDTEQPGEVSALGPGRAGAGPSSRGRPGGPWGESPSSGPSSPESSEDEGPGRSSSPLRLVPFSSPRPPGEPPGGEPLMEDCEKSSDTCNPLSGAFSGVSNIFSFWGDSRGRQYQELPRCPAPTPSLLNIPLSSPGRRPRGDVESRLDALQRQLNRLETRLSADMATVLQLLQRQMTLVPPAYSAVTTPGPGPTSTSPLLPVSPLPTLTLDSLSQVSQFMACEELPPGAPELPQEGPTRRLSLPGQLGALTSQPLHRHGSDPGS
KCNQ1 pot: human KCNQ1 channel potentiation or activation; P51787; CHO-K1 KCNQ1, thallium flux FluxOR fluorescence; active compounds read high; B-score at 10 µM; 310,000 tested, 0.35% active;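 active = fluorescence ratio B-score, a plate-corrected score, at least three library SD, with initial intensity B-score within 5 SD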
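System: Stable KCNQ1 CHO-K1 line | Incubation: 90 min dye loading and 20 min compound exposure, both at room temperature | Measure: Ratio B score | Medium: Assay buffer for compound exposure, DMSO matched across wells | Compound dosing: Single-concentration screen | Probe or stimulus: K+/Tl+ depolarizing stimulus | Measured by: Kinetic FluxOR fluorescence, 10 s baseline plus 110 s post-stimulus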
KCNK9 block: human KCNK9 channel inhibition. Q9NPC2. HEK293 KCNK9, FluxOR thallium flux fluorescence; active compounds read low. B-score at 10 µM. 310,000 tested, 1.2% active;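 active = ratio B-score over 3 SD below the library mean, with starting fluorescence within 5 SD of its mean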;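 note: negative B-score means less thallium flux so channel inhibition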
KCNK3 inh: human KCNK3 channel inhibition, primary screen; 340,000 tested, 0.84% active; O14649; CHO-KCNK3 thallium flux, FluxOR fluorescence; active compounds read low; AID 602410; B-score at 10 µM;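 active = B-score under library mean minus 4 SD, starting fluorescence ratio at most library mean plus 5 SD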;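 note: more negative B-score means stronger inhibition of thallium flux through KCNK3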
KCNK9 block conf: confirmation of human KCNK9 potassium channel inhibitors; HEK293 KCNK9 cells, FluxOR thallium flux fluorescence; shares compounds with KCNK9 block; inhibition, % at 10 µM; AID 492992; 4,900 tested, 43% active;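 active = thallium signal inhibited by more than 5 SD of the compound-free buffer control wells, on both duplicate plates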
Kir21 sel: selectivity of KCNK9 modulators against mouse Kir2.1 | shares compounds with KCNK9 block | Kir2.1 cells, FluxOR thallium flux fluorescence | inhibition, % at 10 µM | 4,900 tested, 4% active | AID 492993;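 active = thallium signal drop more than 5 SD beyond the mean of the no-compound control wells, seen in both duplicate plates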;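 note: signal is fluorescence rise after thallium addition divided by baseline fluorescence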
KCNK9 uninduced: second check of KCNK9 modulator effects in non-induced HEK293 cells; inhibition, % at 10 µM; AID 492997; FluxOR thallium flux; 4,900 tested, 40% active; shares compounds with KCNK9 block;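 active = thallium signal drop beyond 5 SD of the untreated control mean, on both duplicate plates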
Large screens that a line does not name were inactive (follow-up assays come after a bar, where shown). An excerpt weighted towards active compounds, which were near 3.1% of everything screened.

COc1ccc(C(=O)C2CCCN(C(=O)c3cccc(N(C)C)c3)C2)cc1OC (stereo unspecified)	none | KCNK9 block conf inactive | Kir21 sel inactive | KCNK9 uninduced inactive
O=C(CN1C(=O)NC2(CCCC2)C1=O)N1CCN(S(=O)(=O)c2ccccc2[N+](=O)[O-])CC1	none
CCOC(=O)c1c(C)c(C(=O)N2CCN(c3cccc(Cl)c3)CC2)c(C)n1C	none | KCNK9 block conf inactive | Kir21 sel inactive | KCNK9 uninduced inactive
Cn1cc(CN2CCN(c3ccccc3)CC2)c2ccccc21	none | KCNK9 block conf inactive | Kir21 sel inactive | KCNK9 uninduced inactive
COc1ccc(C(=O)C2CCCN(Cc3c(F)ccc(F)c3F)C2)c(OC)c1 (stereo unspecified)	none
CCC(NC(=O)c1cccc(Cn2nc(C)c([N+](=O)[O-])c2C)c1)c1ccc(C(C)C)cc1 (stereo unspecified)	none | KCNK9 block conf inactive | Kir21 sel inactive | KCNK9 uninduced inactive
CCc1sc(C(=O)N2CCN(c3ccc(F)cc3)CC2)cc1C	none
COc1ccc(CC(=O)OCC(=O)c2ccc(S(=O)(=O)N3CCCCC3)cc2)cc1	none (no result: KCNQ1 inh, hERG rescue, KCNQ1 pot, KCNK9 block)
COCCn1c(SCC(=O)Nc2cccnc2Cl)nc2cc(Cl)ccc2c1=O	none (no result: KCNQ1 inh, hERG rescue, KCNQ1 pot, KCNK9 block)
Cc1nn(Cc2cccc(C(=O)NC(C)c3ccc(C(C)(C)C)cc3)c2)c(C)c1[N+](=O)[O-] (stereo unspecified)	none
Cc1[nH]n(-c2ccccc2)c(=O)c1N=Nc1ccccc1C(=O)O	none
CSCCC(C(=O)OCC(=O)c1ccc(C)c(C)c1)N1C(=O)c2cc(Cl)c(Cl)cc2C1=O (stereo unspecified)	none | KCNK9 block conf inactive | Kir21 sel inactive | KCNK9 uninduced inactive
CC(C)c1ccc(OC(=O)c2cccc(S(=O)(=O)N3CCN(C)CC3)c2)cc1	none | KCNK9 block conf inactive | Kir21 sel inactive | KCNK9 uninduced inactive
Cc1ccc(CN(C)C(=O)c2cccc(S(=O)(=O)N3CCN(Cc4ccccc4)CC3)c2)o1	none | KCNK9 block conf inactive | Kir21 sel inactive | KCNK9 uninduced 28%
Cc1ccc(/C=N/NC(=O)c2nnn(-c3nonc3N)c2CNc2ccccc2)cc1	none
CCCC(=O)Nc1cc(OC)c(C(=O)OC)cc1Cl	none
O=[N+]([O-])c1ccccc1-c1ccc(C(=S)N2CCN(c3ccccc3)CC2)o1	none | KCNK9 block conf inactive | Kir21 sel inactive | KCNK9 uninduced inactive
NN(Cc1ccccc1)C(=S)Nc1ccc(Cl)c(Cl)c1	none
CC(C)(C)OC(=O)N1CCC(C(=O)NCC2CCCO2)CC1 (stereo unspecified)	none
C=CC[C@H](CC(=O)N(CCO)Cc1ccccc1)C(=O)N[C@H](COC(=O)[C@@H](CC=C)CC(=O)OC(C)(C)C)Cc1c[nH]c2ccccc12	none (no result: KCNQ1 inh, hERG rescue, KCNQ1 pot, KCNK9 block)
Cc1cc(C)c(S(=O)(=O)N2CCC(C(=O)NCc3ccc(Cl)cc3Cl)CC2)c(C)c1	none | KCNK9 block conf inactive | Kir21 sel inactive | KCNK9 uninduced inactive
CCOC(=O)CCS(=O)(=O)c1nc(-c2ccccc2)cc(C(F)(F)F)n1	none
Cc1nn(Cc2ccccc2)c(Cl)c1C(=O)OCc1nnc(-c2ccc(Cl)cc2)o1	none | KCNK9 block conf inactive | Kir21 sel inactive | KCNK9 uninduced inactive
O=S(=O)(c1ccccc1F)N1CCN(CCc2ccccc2)CC1	none | KCNK9 block conf inactive | Kir21 sel inactive | KCNK9 uninduced inactive
COc1ccc(C(=O)N/N=C/c2sc3ccccc3c2O)cc1	none
Cn1nc(N)c2c(-c3ccccc3)c(C#N)c(N)nc21	none
CCn1cnc2c1c(=O)n(Cc1csc(-c3ccccc3)n1)c(=O)n2Cc1ccccc1	none | KCNK9 block conf inactive | Kir21 sel inactive | KCNK9 uninduced inactive
CCOc1ccccc1C1c2[nH]c3ccccc3c2C[C@H]2C(=O)N(C3CCN(Cc4ccccc4)CC3)CC(=O)N12 (stereo partly specified)	none | KCNK9 block conf inactive | Kir21 sel inactive | KCNK9 uninduced inactive
c1ccc(NCc2nc3ccccc3n2CCOc2ccccc2)cc1	none
CCOc1ccc(C2=C(C=C(C#N)C#N)C(c3ccccc3)c3ccccc3O2)cc1 (stereo unspecified)	KCNK9 block -11.5 | KCNK9 block conf 50.0% | Kir21 sel inactive | KCNK9 uninduced 24.5%
COc1ccc(CCNC(=O)COC(=O)C2CC2C)cc1OC (stereo unspecified)	none (no result: KCNQ1 inh, hERG rescue, KCNQ1 pot, KCNK9 block)
COc1ccc(CNC(=O)/C(C#N)=C2\N=C(NC(=O)c3cccs3)c3ccccc32)cc1	none | KCNK9 block conf inactive | Kir21 sel inactive | KCNK9 uninduced inactive
O=C(/C=C/c1ccccc1Cl)N(c1ccccn1)C1CCCCC1	KCNK9 block -12 | KCNK9 block conf 58% | Kir21 sel inactive | KCNK9 uninduced 32%
O=C(NCc1ccncc1)c1cccc(S(=O)(=O)Nc2ccc(SC(F)F)cc2)c1	none
CCC(NC(=O)CN1CCN(C(=O)c2cccs2)CC1)c1ccc(C)cc1 (stereo unspecified)	none (no result: KCNQ1 inh, hERG rescue, KCNQ1 pot, KCNK9 block)
Cc1cccc(Nc2nnc(-c3ccc(N4CCOCC4)c([N+](=O)[O-])c3)c3ccccc23)c1	none | KCNK9 block conf inactive | Kir21 sel inactive | KCNK9 uninduced inactive
CCOC(=O)COc1nc(-c2ccccc2)cc(-c2ccco2)c1C#N	KCNK9 block -8.24 | KCNK9 block conf 49.0% | Kir21 sel inactive | KCNK9 uninduced 34.0%
CC1CCN(C(=S)NC(=O)c2ccc(F)cc2)CC1	none (no result: KCNQ1 inh, hERG rescue, KCNQ1 pot, KCNK9 block)
N#CN1CCC(NS(=O)(=O)c2ccc(C(F)(F)F)cc2)CC1	none (no result: KCNQ1 inh, hERG rescue, KCNQ1 pot, KCNK9 block)
O=C(N/N=C/c1ccccc1)c1ccc(OCc2ccccc2)cc1	none
COc1cccc(OCC(=O)NNC(=O)c2ccc3ccccc3c2)c1	none
N=c1c2c(-c3ccccc3)c(-c3ccccc3)n(Cc3ccco3)c2ncn1Cc1ccccc1	KCNQ1 inh 10, KCNK9 block -15 | KCNK9 block conf 60% | Kir21 sel 52% | KCNK9 uninduced 28%
COc1ccc(NC2CCCN(C(=O)CCOc3ccccc3)C2)cc1 (stereo unspecified)	none | KCNK9 block conf inactive | Kir21 sel inactive | KCNK9 uninduced inactive
Cc1ccc(OCc2cc(C(=O)NC3CCCCC3)no2)cn1	none
O=C1/C(=C/c2ccccc2)CCc2ccc(Cl)nc21	none (no result: KCNQ1 inh, hERG rescue, KCNQ1 pot, KCNK9 block)
CNc1c([N+](=O)[O-])cnn1-c1ccc(F)cc1	none
CC(C)C(Sc1nc(-c2ccccc2)cc(-c2ccccc2)c1C#N)C(=O)O (stereo unspecified)	none | KCNK9 block conf inactive | Kir21 sel inactive | KCNK9 uninduced inactive
COc1ccc(NS(=O)(=O)c2cccc(C(=O)NCCCn3ccnc3)c2)cc1	none
COc1ccc(NC2CCCN(C(=O)CCc3ccccc3F)C2)cc1 (stereo unspecified)	none | KCNK9 block conf inactive | Kir21 sel inactive | KCNK9 uninduced inactive
O=C(CC12CC3CC(CC(C3)C1)C2)NC(=S)NCc1ccco1	KCNQ1 inh 6 | KCNK9 block conf inactive | Kir21 sel inactive | KCNK9 uninduced inactive
COc1ccccc1C(CC(=O)c1ccccc1)CC(=O)c1ccccc1	KCNK9 block -8.6 | KCNK9 block conf 30% | Kir21 sel inactive | KCNK9 uninduced 31%
OC(COC(c1ccc(Cl)cc1)c1ccc(Cl)cc1)CN1CCN(c2ccccn2)CC1 (stereo unspecified)	none | KCNK9 block conf inactive | Kir21 sel inactive | KCNK9 uninduced inactive
